PubChem BioAssay
A number with no mark means an inactive call. Records with an inconclusive call do not appear. Calls of active or inactive are those of the source.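 The calls were made as follows, unless noted: active = viability increase at or above a cutoff of the median across tested compounds plus 3 SD (cut at about 8.5% in these data, passing the limit was not always enough); inconclusive = some gains above the cutoff, reason not given; inactive = the rest.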

Legend:
[1] = S. cerevisiae growth inhibition in permissive medium (OD615), pilot counter-assay for S. cerevisiae lifespan shortening project, permissive growth control (AID 705;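 active = growth inhibition above 25% in both replicates, a cutoff set 3 SD above the mean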); details: OD615, 24 h, at 10 µM, hits give high values
Procedure, shortened: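 System: S. cerevisiae with engineered DeaD lifespan system. Medium: SC raffinose/galactose permissive medium. Doses: single compound dose of 10 µM, 0.25% DMSO final. Schedule: 24 h exposure, 30 °C. Measured by: OD615 turbidity read. Read-out: growth inhibition.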

[2] = S. cerevisiae growth inhibition in restrictive medium, OD615, pilot screen, restrictive growth control, yeast lifespan reduction project (AID 706;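 active = growth inhibition above a set limit, 3 SD over mean compound inhibition, in both replicates, cut at about 43% in these data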;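 also: modified DeaD lifespan yeast strain shifted to restrictive glucose medium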); details: OD615, 48 h, at 10 µM, hits give high values
Procedure, shortened: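 Assay system – genetically modified Saccharomyces cerevisiae, DeaD replicative lifespan assay strain · Medium – CSMM-D glucose medium · Doses – 10 µM compound, 0.25% DMSO · Times – 4 h pre-incubation, 48 h exposure at 30 °C · Signal – optical density at 615 nm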

[3] = doxorubicin toxicity protection in MRP-1 cells – H69AR cells, CellTiter-Glo, duplicate, MRP-1 activator project, pilot screen (AID 807); details: H69AR viability with doxorubicin, CellTiter-Glo luminescence; at 10 µM; hits give high values;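 also: compound pretreatment 18-22 h then 72 h combined with doxorubicin; 0% = doxorubicin alone and 100% = vehicle without doxorubicin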
[4] = viability of HCT116 without oncogenic beta-catenin – human colon tumor cells, pilot screen (AID 823;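 active = cell viability at or below a set limit in both duplicate runs, the limit being the all-compound median minus 4 SD, cut at about 23% in these data, passing the limit was not always enough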;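 also: 0% = wells killed by 20 µM Hyamine and 100% = untreated DMSO cell wells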); details: HCT116 beta-catenin knockout viability, CellTiter-Glo, 60 h; at 10 µM; hits give low values
[5] = viability of PTEN-null HCT116 cells – cell-based, HCT116 clonal line, CellTiter-Glo, pilot screen (AID 824;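 active = viability at or below 27.92% in each of two runs, the all-compound median minus 4 SD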;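 also: 0% = 20 µM Hyamine control and 100% = vehicle cell control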); details: HCT116 PTEN-deleted viability, 60 h, at 10 µM, hits give low values
[6] = RAM pathway blockade in budding yeast – dse1pr::URA3 reporter, 5-FOA selection, pilot screen (AID 869;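 active = inhibition over a set limit, the all-compound mean plus 3 SD, in both replicate runs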;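 also: 0% = DMSO wells with no growth and 100% = 10 µM 1-NA-PP1 with full growth; RAM network block rescues cells from 5-FOA so hits raise OD615 growth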); details: S. cerevisiae dse1pr::URA3 5-FOA growth, OD615, 2 d; at 10 µM; hits give high values; strain carries analog-sensitive mutant Cbk1 kinase
[7] = RAM signaling pathway blockade in yeast – S. cerevisiae, Pdr1DBD-CYC8 efflux-inhibited sensitized strain, primary screen (AID 1298;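 active = RAM network inhibition above 8.4% in each of two replicates, 3 SD over the compound average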;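 also: 0% = DMSO untreated cells without growth and 100% = 10 µM 1-NA-PP1 full growth; higher means more yeast growth rescued from 5-FOA killing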); details: S. cerevisiae cbk1-as DSE1-URA3 strain, 5-FOA growth OD615, 2 d; at 50 µM; hits give high values

| Compound | growth inhibition [1] [%] | growth inhibition [2] | viability increase [3] [%] | viability [4] [%] | viability [5] [%] | inhibition [6] [%] | RAM network inhibition [7] [%] |
| --- | --- | --- | --- | --- | --- | --- | --- |
| Cn1c(Cn2c(=O)sc3ccccc32)nnc1SCC(=O)Nc1ccc(Cl)cc1 | -9.07 | -17.2% | -3.25 | 98.6 | 89 | 3.06 | 5.32 |
| COc1ccc(C2C(C#N)=C(N)N3C(=C2C#N)Sc2ccccc23)cc1 (stereo not drawn) | -1.28 | -4.12% | -0.06 | 98.9 | 102 | 1.09 | 8.82 |
| O=C(c1ccco1)N1CCN(c2ncccn2)CC1 | -12.9 | -5.72% | -1.88 | 98.9 | 96.3 | 2.97 | -0.22 |
| COc1ccc(OCc2nnc3n2N=C(c2ccc(OC)cc2)CS3)cc1 | 7.92 | 57.4% (active) | -2.84 | 69.9 | 66.4 | 2.15 | 7.82 |
| Cc1ccccc1NCN1C(=O)C2C3C=CC(C3)C2C1=O (stereo not drawn) | -11.2 | -18.2% | -2.43 | 86 | 96.2 | 3.66 | 0.48 |
| N#CC1=C(N)C(C#N)(C#N)C2(C(=O)Nc3ccccc32)C2CCCC=C12 (stereo not drawn) | 5.05 | -12.2% | -4.96 | 91.5 | 82.6 | 0.71 | 0.83 |
| C=CCOn1c(=O)c(C)[n+]([O-])c2ccccc21 | -11.6 | -14.3% | -0.5 | 105 | 98.2 | -0.085 | 5.63 |
| Cc1onc(-c2c(F)cccc2Cl)c1C(=O)OCC(=O)Nc1c(C)n(C)n(-c2ccccc2)c1=O | -3.96 | -1.53% | -0.55 | 87.4 | 90.3 | 0.92 | 1.78 |
| COC(=O)c1ccccc1NC(=O)CSc1nc(N)cc(N)n1 | -11.6 | 5.95% | -2.46 | 94.1 | 98.3 | 0.39 | -0.05 |
| N#CCCN1CCN(S(=O)(=O)c2ccc(S(=O)(=O)N3CCCCCC3)cc2)CC1 | 1.57 | -16.9% | -2.09 | 97.4 | 94.3 | 0.525 | 11.9 |
| CCOC(=O)C1CCN(C(=O)CN(c2cccc(OC)c2)S(=O)(=O)c2ccccc2)CC1 | -4.73 | -0.62% | -3.2 | 92.9 | 87.2 | -0.74 | 1.79 |
| O=C(C1CC1)N1CCc2cc(Br)cc(S(=O)(=O)NCCCN3CCCC3)c21 | -9.22 | -4.36% | -2.47 | 87.6 | 86.3 | 0.08 | 5.37 |
| CC1CCCCN1C(=O)c1ccccc1NC(=O)c1ccco1 (stereo not drawn) | -17.6 | -14.8% | -2.69 | 94.7 | 96.5 | 2.17 | 1.7 |
| COc1cccc(-n2c(Cc3cc(=O)[nH]c(=O)[nH]3)nnc2SCC(=O)Nc2ccccc2)c1 | -5.92 | -2.63% | -0.3 | 107 | 97.8 | 1.61 | 0.67 |
| CC1(C)Oc2ccc3ccc(=O)oc3c2-c2cnoc21 | 0.81 | 5.33% | -0.4 | 104 | 96.3 | 1.08 | 4.79 |
| CCN1CCCC1CNC(=O)C1c2ccccc2C(=O)N(CCOC)C1c1ccc(F)cc1 (stereo not drawn) | -3.19 | -18.9% | -1.76 | 95.6 | 98.1 | 1.17 | 7.82 |
| COCCCNc1ncnc2nc[nH]c12 | 4.6 | -1.01% | 1.43 | 104 | 104 | 0.885 | 1.74 |
| Cc1cc(C)n(-c2ncc(-c3ccccc3)nn2)n1 | -2.83 | 29.2% | -0.89 | 105 | 105 | 0.43 | 2.61 |
| CCS(=O)(=O)NCC(c1cccnc1)N1CCN(c2ccccc2OC)CC1 (stereo not drawn) | -2.57 | -3.32% | -0.33 | 98.3 | 105 | 1.11 | 3.37 |
| O=C(NC1CSC/C1=N\O)c1ccccc1 (stereo not drawn) | -9.51 | -1.84% | -2.52 | 103 | 101 | 1.17 | 1.84 |
| COc1cccc(NC=C2C(=O)OC(C)(C)OC2=O)c1 | -11 | -2.86% | -1.97 | 98.7 | 106 | 0.94 | 2.55 |
| CCCOc1cccc(C(=O)Nc2cccc(NC(=O)c3ccco3)c2)c1 | -11.2 | -14.9% | -3.58 | 85.3 | 91.6 | 1.04 | 8.68 |
| Cc1ccc(-c2nnc(N3CCCCC3)c3ccccc23)cc1S(=O)(=O)N1CCN(C)CC1 | -1.95 | -1.92% | -5.28 | 48 | 60.2 | 0.285 | -2.14 |
| CN(C)c1ccc(C(=O)Nc2nc3c(s2)CCCC3)cc1 | 9.25 | -3.03% | -0.42 | 69.7 | 72.4 | 0.905 | 1.19 |
| COc1ccc(CC(=O)c2ccc(O)cc2O)cc1OC | -6.46 | -7.7% | -3.53 | 95.6 | 89.2 | 1.26 | 2.27 |

| Compound | growth inhibition [1] [%] | growth inhibition [2] | viability increase [3] [%] | viability [4] [%] | viability [5] [%] | inhibition [6] [%] | RAM network inhibition [7] [%] |
| --- | --- | --- | --- | --- | --- | --- | --- |
| OC(CNCc1ccco1)COc1ccccc1 (stereo not drawn) | -12.7 | -10.2% | 0.59 | 100 | 103 | 1.44 | 2.54 |
| Cc1ccc(-c2nn(C)c(=O)c3ccccc23)cc1S(=O)(=O)N1CCCC1 | -1.23 | -6.2% | -5.14 | 49.8 | 61 | 0.01 | 2.78 |
| COc1ccc(NC(=O)Nc2ccc(OCC(=O)N3CCOCC3)cc2)cc1OC | -13 | -1.38% | -2.34 | 88.4 | 90.5 | 0.595 | 0.11 |
| Cc1ccc(-n2nnc3c(=O)n(Cc4cccc(C)c4)cnc32)cc1 | -5.14 | -6.1% | 1.15 | 99.9 | 93.7 | 2.65 | 1.34 |
| CCC(=O)Nc1ccccc1C(=O)N1CCN(Cc2ccccc2)CC1 | 2.08 | 3.03% | -1.2 | 99.8 | 99.7 | 1.6 | 3.32 |
| O=C(Nc1ccccc1C(=O)NCc1ccco1)c1ccccc1 | -21.8 | -6.89% | -3.16 | 100 | 90.5 | 1.55 | 8.28 |
| CC1(C)Cc2c(C#N)c(NCCCO)nc(-c3ccccc3)c2CO1 | -7.54 | -20.9% | -4.65 | 88 | 85.3 | 0.25 | -0.94 |
| C=CCSC1=N/C(=C\c2ccsc2)C(=O)S1 | 7.03 | 27.8% | -2.48 | 98.1 | 93 | 0.475 | 0.97 |
| CC1Cc2nc(SCC(=O)N3CCCC3)n(C)c(=O)c2S1 (stereo not drawn) | -3.58 | -13.8% | -3.27 | 98.2 | 87.9 | 1.17 | 5.83 |
| Cn1c(SCC(=O)NCC2CCCO2)nc2c([nH]c3ccccc32)c1=O (stereo not drawn) | 2.66 | -9.87% | -5.32 | 90.5 | 91.7 | 0.065 | 2.79 |
| COCCNC(=O)CN1C(=O)CSc2cc(S(=O)(=O)N3CCCCCC3)ccc21 | -5.04 | -4.12% | -1.52 | 98.9 | 109 | 2.73 | -0.32 |
| COCCNC(=O)COc1ccccc1Cl | -8.43 | 0.04% | -1.02 | 95.4 | 93.8 | 0.815 | 1.81 |
| CCN(CC)S(=O)(=O)c1ccc(Cl)c(C(=O)NC)c1 | -15.4 | -16.3% | -0.22 | 105 | 96.4 | 0.985 | 3.63 |
| c1nc2nc3c(c(N4CCOCC4)n2n1)CCCC3 | -6.33 | 11.4% | -1.47 | 103 | 99.7 | 0.645 | 0.44 |
| CC(=O)c1coc2ccc(OCCN3CCCCC3)cc12 | -8.68 | -18.4% | -3.83 | 85.2 | 85.8 | 0.64 | 2.59 |
| COc1ccc(C(C#N)Nc2ccccc2OC)cc1 (stereo not drawn) | -7.99 | -12.7% | -2.75 | 80.9 | 96 | 0.35 | 2.51 |
| Cc1cc(NC(=O)CSc2nc3c(c(=O)n2-c2ccccc2)SC(C)C3)no1 (stereo not drawn) | -3.02 | -11.7% | -2.58 | 93 | 91.2 | 4.66 | 1.22 |
| OCCNCCCCCOc1ccc(F)cc1 | -1.2 | -16.2% | -1.34 | 96.2 | 94.5 | 2.19 | 0.69 |
| Cc1ccc(Cn2nnc3c(=O)n(Cc4ccccc4C)cnc32)cc1 | 1.6 | -5.54% | -2.98 | 92.7 | 82.3 | 1.68 | 8.59 |
| CCOC(=O)c1cc2c(=O)n3ccccc3nc2n(C(C)C)c1=NC(=O)c1ccncc1 | 6.47 | 4.03% | -1.27 | 98.3 | 94.7 | -0.45 | -0.58 |
| Cc1ccccc1C(=O)OCn1nnc2ccccc2c1=O | -1.86 | -19.1% | -2.87 | 88.9 | 93.2 | 1.44 | 2.2 |
| O=C(NCCn1cc(SCC(=O)N2CCOCC2)c2ccccc21)c1ccccc1 | 1.06 | -5.21% | 0.4 | 97 | 99.8 | -0.225 | 0.78 |
| O=C(C1CCCCN1S(=O)(=O)c1ccc(F)cc1)N1CCN(c2ccccc2F)CC1 (stereo not drawn) | -14.1 | -8.47% | -1.06 | 80.8 | 82.9 | -0.01 | 1.9 |
| COC(=O)CN1C(=O)C(O)(CC(=O)c2ccc(Br)cc2)c2ccccc21 (stereo not drawn) | 5.54 | 11.5% | -2.96 | 92.4 | 96.6 | 0.785 | 3.19 |
